A word on the Kd: it is the equilibrium constant for the complex coming apart. As a reminder, the koff is the first-order rate constant of dissociation. Read a low koff as slow dissociation. What is called kon is the rate constant with which the complex forms. Read a low kon as slower complex formation.

The text below walks through data of PMC3243070 (European Journal of Medicinal Chemistry, 2011).

In test [1] the target is T1, bovine folate binding protein (FBP) (Bos taurus, UniProt P02702). The settings on record: SPR, earlier study; cited from earlier work. Background: Surface plasmon resonance follows binding to a sensor surface in real time, without labels.
Test [2] concerns the target T1, bovine folate binding protein (FBP). An outline of the steps: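 Bovine milk FBP amide-coupled to a CM5 chip (9.5 ng/mm2). Ligands injected in HBS-EP at 30 µL/min (monovalent) or 50 µL/min (dendrimer conjugates). Chip regenerated with 10 mM glycine-HCl pH 2.5. Reference channel subtracted. kon and koff from Langmuir fits, with mass-transport effects checked. KD = koff/kon, averaged over ≥3 measurement sets per concentration with χ2 < 5.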

A further test has as its target kidney FAR. The settings on record: cited from earlier work.

T1 sequence (P02702 20-241): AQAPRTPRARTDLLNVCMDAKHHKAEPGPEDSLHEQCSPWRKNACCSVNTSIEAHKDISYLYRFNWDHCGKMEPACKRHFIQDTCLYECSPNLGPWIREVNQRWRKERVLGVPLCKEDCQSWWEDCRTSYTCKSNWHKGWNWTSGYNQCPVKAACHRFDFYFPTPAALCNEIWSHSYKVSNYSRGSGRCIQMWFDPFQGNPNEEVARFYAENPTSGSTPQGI

Regarding `Nc1nc2ncc(CNc3ccc(C(=O)N[C@@H](CCC(=O)O)C(=O)O)cc3)nc2c(=O)[nH]1` [FA, folic acid], the Kd in test [1] is 5 µM. Besides, in test [2], the koff amounted to 0.012 s⁻¹ and the kon amounted to 1100 M⁻¹ s⁻¹. Also, the Kd at kidney FAR is approximately 0.001 µM.
As to `CN(Cc1cnc2nc(N)nc(N)c2n1)c1ccc(C(=O)N[C@@H](CCC(=O)O)C(=O)O)cc1` [MTX, methotrexate], the “affinity lower than that of FA” value in test [2] (from the SPR KD values) is “≈ 2 fold”. Besides, the Kd on kidney FAR is 0.02 to 0.1 µM.
